Assay results from ChEMBL document CHEMBL1122070, “Potential antitrypanosomal agents. 1,N2-Disubstituted 2-amino-5-hydroxy-4-methylnaphtho[1,2-d]thiazolium salts and related compounds” (1982).
Calls of active or inactive are those of the source. The calls are words filed in the database; no cut-off is given here.

Assays:
[1] = tested on: Mus musculus; experiment: Maximum tolerated (nonfatal) intraperitoneal dose tested in mice infected with Trypanosoma brucei.; type: functional
Method in brief: (§1)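 Female Swiss-Webster mice (20-25 g) infected ip with 5×10^4 T. brucei EATRO 110 in freshly drawn infected mouse blood diluted with minimum essential medium. Groups of five mice received compound ip 4-6 h post-infection, as a milled suspension in saline with 0.25% methylcellulose or as a saline solution. A dose was scored toxic if mean survival was <90% of untreated controls or deaths occurred within 72 h; the compound was then retested at a lower dose.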

[2] = tested on: Trypanosoma brucei; experiment: Minimum concentration producing complete lysis of all trypanosomes within 30 min at 37 degrees C in vitro; type: functional
Method in brief: (§2)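 T. brucei EATRO 110 bloodstream forms from infected rat or mouse blood, 1.5-2 × 10^7/mL in 1:1 phosphate-buffered saline-glucose and MEM, held on ice and used within 8 h. At 37 °C, turbidity was followed at 750 nm. Compound was added at 5–1000 μM final, with Me2SO ≤1% v/v. Phase microscopy scored lysis at 5, 10 and 30 min. MLC is the lowest concentration lysing all within 30 min. Near-MLC concentrations were repeated on 2–3 harvests.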

[3] = tested on: Mus musculus; experiment: Maximum tolerated (nonfatal) intraperitoneal dose tested in mice infected with Trypanosoma brucei.
[4] = tested on: Mus musculus; experiment: Maximum tolerated (nonfatal) intraperitoneal dose tested in mice infected with Trypanosoma brucei; type: functional; method in brief: as §1
[5] = tested on: Trypanosoma brucei; experiment: Minimum concentration producing complete lysis of all trypanosomes within 30 min at 37 degrees C in vitro in the presence of bovine serum albumin.; type: functional, organism-based
Method in brief: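 Trypanolysis of T. brucei EATRO 110 bloodstream forms (1.5-2 × 10^7/mL, 1:1 phosphate-buffered saline-glucose/MEM) with 0.3% bovine serum albumin added to the suspending medium, 37 °C. Compound was added at 5–1000 μM final with Me2SO ≤1% v/v. Turbidity was read at 750 nm and lysis checked microscopically at 5, 10 and 30 min. MLC is the lowest concentration giving complete lysis within 30 min.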

[6] = tested on: Trypanosoma brucei; experiment: Minimum concentration producing complete lysis of all trypanosomes within 30 min at 37 degrees C in vitro; IA is Inactive at 5 uM; type: functional, organism-based; method in brief: as §2

Structure (SMILES)	Max dose [1] [mg/kg]	Min lytic concentration [2] [µM]	Max dose [3] [mg/kg]	Max dose [4] [mg/kg]	Concentration [5] [µM]	Min lytic concentration [6]
Cc1c(O)c2ccccc2c2nc(N)sc12.Cl	50	100	–	–	–	–
COCCNc1sc2c(C)c(O)c3ccccc3c2[n+]1C.[Cl-]	–	50	50	–	–	–
Cc1c(O)c2ccccc2c2c1sc(Nc1ccccc1)[n+]2C.[Cl-]	–	10	200	–	–	–
Cc1c(O)c2ccccc2c2c1sc(Nc1ccccc1)[n+]2CCO.[Cl-]	–	>5	400	–	–	–
Cc1c(O)c2ccccc2c2nc(Nc3ccccc3)sc12.Cl	–	20	200	–	–	–
Cl.Nc1nc2c(cc(O)c3ccccc32)s1	–	>500	–	100	–	–
CCCCCCNc1sc2c(C)c(O)c3ccccc3c2[n+]1CCCCCC.[Cl-]	–	>10	200	–	–	–
Cc1c(O)c2ccccc2c2c1sc(NCCO)[n+]2C.[Cl-]	–	100	100	–	–	–
CCCCNc1sc2c(C)c(O)c3ccccc3c2[n+]1CCCC.[Cl-]	–	10	400	–	100	–
CCCNc1sc2c(C)c(O)c3ccccc3c2[n+]1CCC.[Cl-]	–	30	400	–	–	–
Cc1c(O)c2ccccc2c2c1sc1[n+]2CCN1.[Cl-]	–	30	200	–	–	–
Cc1c(O)c2ccccc2c2c1sc(NC1CCCCC1)[n+]2CCO.[Cl-]	–	20	400	–	–	–
Cc1c(O)c2ccccc2c2c1sc(NCCCN(CCO)CCO)[n+]2C.[Cl-]	–	100	50	–	200	–
Nc1nc(N)nc(Nc2ccc([As]3SCC(CO)S3)cc2)n1 (configuration not stated) [MELARSOPROL]	–	100	–	–	–	–
CNc1sc2c(C)c(O)c3ccccc3c2[n+]1C.[Cl-]	–	100	50	–	–	–
COc1ccc(Nc2nc3c(s2)c(C)c(O)c2ccccc23)cc1.Cl	400	10	–	–	–	–
CCNc1sc2c(C)c(O)c3ccccc3c2[n+]1CC.[Cl-]	–	50	200	–	200	–
CCCCCCCCNc1sc2c(C)c(O)c3ccccc3c2[n+]1C.[Cl-]	–	10	200	–	–	–
C=CCNc1sc2c(C)c(O)c3ccccc3c2[n+]1CC=C.[Cl-]	–	20	400	–	–	–
Cc1c(O)c2ccccc2c2c1sc(NCC(C)C)[n+]2CC(C)C.[Cl-]	–	10	200	–	–	–
Cc1c(O)c2ccccc2c2c1sc(NCCc1ccccc1)[n+]2C.[Cl-]	–	10	400	–	–	–
CCCCNc1sc2c(C)c(O)c3ccccc3c2[n+]1C.[Cl-]	–	10	200	–	–	–
C=CCNc1nc2c(s1)c(C)c(O)c1ccccc12.Cl	–	20	200	–	–	–
Cc1c(O)c2ccccc2c2c1sc1[n+]2CCCN1.[Cl-]	–	>100	200	–	–	–
Cc1c(O)c2ccccc2c2c1sc(NCCCN1CCN(C)CC1)[n+]2C.Cl.[Cl-]	–	100	100	–	100	–
CC(=O)c1cccc(Nc2sc3c(C)c(O)c4ccccc4c3[n+]2C)c1	–	–	200	–	–	inactive
CNc1nc2c(s1)c(C)c(O)c1ccccc12.Cl	100	30	–	–	–	–
